Laboratory results: publication PMC7928716 (Science Signaling, 2021)
Square brackets hold non-standard residues; d marks the D form. Peptide text beside a SMILES is read from it. * marks the point of attachment. FITC = O=C1OC2(c3ccc(O)cc3Oc3cc(O)ccc32)c2ccc(NC(=S)*)cc21; pY = N[C@@H](Cc1ccc(OP(=O)(O)O)cc1)C(=O)O; pT = C[C@@H](OP(=O)(O)O)[C@H](N)C(=O)O; pS = N[C@@H](COP(=O)(O)O)C(=O)O

Key:
SARS-CoV-2 = conditions: study repurposing approved compounds; cited from earlier work
MAP1LC3C ATG8 = MAP1LC3C ATG8 (Homo sapiens, UniProt Q9BXW4); test: FP displacement of FITC-SQSTM1_335–344 from MAP1LC3C ATG8; assay type: binding
MAP1LC3C ATG8, sequence (Q9BXW4 2-125): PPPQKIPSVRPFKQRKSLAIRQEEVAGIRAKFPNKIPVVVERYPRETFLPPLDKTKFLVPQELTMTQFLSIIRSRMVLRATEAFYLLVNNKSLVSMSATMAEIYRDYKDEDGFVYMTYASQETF
Method in brief: (§1)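 GST-tagged ATG8 domains were expressed in E. coli BL21-Gold (DE3) with 1 mM IPTG at OD600 0.7 for 16 h at 18°C. They were glutathione-bead purified, thrombin-cleaved overnight at 4°C, and dialysed into 50 mM sodium phosphate pH 7.4 with 1 mM DTT. Domain level for displacement was set from FITC-SQSTM1 saturation curves. Unlabeled peptides were in phosphate buffer. FP was read at room temperature and KI calculated.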

GABARAPL2 ATG8 [1] = biological target: T1, GABARAPL2 ATG8 (Homo sapiens, UniProt P60520); test: FP displacement of FITC-SQSTM1_335–344 from GABARAPL2 ATG8; assay type: binding
T1 sequence (P60520 2-115): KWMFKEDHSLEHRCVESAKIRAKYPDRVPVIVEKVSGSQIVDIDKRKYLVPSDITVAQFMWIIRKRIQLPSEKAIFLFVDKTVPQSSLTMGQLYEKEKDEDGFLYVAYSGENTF
Method in brief: as §1

MAP1LC3B ATG8 [2] = biological target: T2, MAP1LC3B ATG8 (Homo sapiens, UniProt Q9GZQ8); test: FP displacement of FITC-SQSTM1_335–344 from MAP1LC3B ATG8; assay type: binding
Method in brief: as §1

MAP1LC3A ATG8 [3] = biological target: T3, MAP1LC3A ATG8 (Homo sapiens, UniProt Q9H492); test: FP displacement of FITC-SQSTM1_335–344 from MAP1LC3A ATG8; assay type: binding
Method in brief: as §1

GABARAP ATG8 [4] = biological target: T4, GABARAP ATG8 (Homo sapiens, UniProt O95166); test: FP displacement of FITC-SQSTM1_335–344 from GABARAP ATG8; assay type: binding
T4 sequence (O95166 2-115): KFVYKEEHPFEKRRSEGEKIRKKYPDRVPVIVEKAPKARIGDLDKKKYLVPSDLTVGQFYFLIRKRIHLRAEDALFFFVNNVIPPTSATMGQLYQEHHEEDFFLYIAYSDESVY
Method in brief: as §1

IRS1 PTB = biological target: T5, IRS1 PTB (Homo sapiens, UniProt P35568); test: FP saturation; assay type: binding
T5 sequence (P35568 157-267): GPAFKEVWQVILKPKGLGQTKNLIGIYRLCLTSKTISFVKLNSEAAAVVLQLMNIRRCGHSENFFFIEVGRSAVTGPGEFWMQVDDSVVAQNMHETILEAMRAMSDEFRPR
Method in brief: (§2)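 Direct FP saturation used GST-tagged PTB domains (the talin entry is the PTB-like FERM lobe), expressed in E. coli at 18°C for 16 h. GST was removed with thrombin and the protein dialysed into 50 mM sodium phosphate pH 7.4 with 1 mM DTT. KD came from a quadratic fit, in technical triplicates.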

SNX17 FERM = biological target: T6, SNX17 FERM (Mus musculus, UniProt Q8BVL3); test: FP saturation; assay type: binding
T6 sequence (Q8BVL3 109-388): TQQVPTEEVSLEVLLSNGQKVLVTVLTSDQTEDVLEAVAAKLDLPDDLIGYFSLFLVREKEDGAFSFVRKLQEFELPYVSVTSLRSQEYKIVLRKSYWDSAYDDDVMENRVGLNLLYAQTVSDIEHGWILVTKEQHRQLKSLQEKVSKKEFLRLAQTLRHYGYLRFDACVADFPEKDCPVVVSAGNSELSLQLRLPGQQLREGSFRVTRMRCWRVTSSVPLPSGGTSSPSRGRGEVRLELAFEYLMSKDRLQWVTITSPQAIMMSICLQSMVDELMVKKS
Method in brief: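 The FERM domain was expressed GST-tagged in E. coli BL21-Gold (DE3) at 18°C. The tag was removed with TEV protease and the protein dialysed into 50 mM sodium phosphate pH 7.4 with 1 mM DTT. Direct FP used 5 nM FITC-labeled peptide with a protein dilution series at room temperature and no preincubation. KD came from a quadratic fit, in technical triplicates.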

DOK1 PTB = biological target: T7, DOK1 PTB (Homo sapiens, UniProt Q99704); test: FP saturation; assay type: binding
T7 sequence (Q99704 151-256): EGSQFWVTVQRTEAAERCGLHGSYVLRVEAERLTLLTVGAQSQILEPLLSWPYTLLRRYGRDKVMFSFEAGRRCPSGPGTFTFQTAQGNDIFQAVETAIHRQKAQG
Method in brief: as §2

TLN2 PTB = TLN2 PTB (Homo sapiens, UniProt Q9Y4G6); test: FP saturation; assay type: binding
TLN2 PTB, sequence (Q9Y4G6 309-401): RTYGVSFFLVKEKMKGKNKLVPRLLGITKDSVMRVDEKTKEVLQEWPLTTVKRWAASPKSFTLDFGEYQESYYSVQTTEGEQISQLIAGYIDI
Method in brief: as §2

FRS2 PTB = biological target: T8, FRS2 PTB (Homo sapiens, UniProt Q8WU20); test: FP saturation; assay type: binding
T8 sequence (Q8WU20 8-136): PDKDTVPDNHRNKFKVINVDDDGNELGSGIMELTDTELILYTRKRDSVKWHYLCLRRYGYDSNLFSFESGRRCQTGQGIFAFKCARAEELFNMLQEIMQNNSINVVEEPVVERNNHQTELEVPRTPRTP
Method in brief: as §2

GABARAP ATG8 [5] = biological target: T4, GABARAP ATG8; test: FP saturation; assay type: binding
MAP1LC3A ATG8 [6] = biological target: T3, MAP1LC3A ATG8; test: FP saturation; assay type: binding
NCK1 SH2 = NCK1 SH2 (Homo sapiens, UniProt P16333); test: FP saturation; assay type: binding
FYN SH2 = FYN SH2 (Homo sapiens, UniProt P06241); test: FP saturation; assay type: binding
FYN SH2, sequence (P06241 142-251): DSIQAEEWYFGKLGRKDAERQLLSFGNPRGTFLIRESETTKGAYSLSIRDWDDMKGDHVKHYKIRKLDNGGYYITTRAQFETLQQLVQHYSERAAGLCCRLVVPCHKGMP
Method in brief: (§3)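 The SH2 domain was expressed GST-tagged in E. coli. The tag was cleaved with HRV 3C and the protein dialysed into 50 mM sodium phosphate pH 7.4 with 1 mM DTT. KD came from a quadratic fit, in technical triplicates.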

GABARAPL2 ATG8 [7] = biological target: T1, GABARAPL2 ATG8; test: FP saturation; assay type: binding
Method in brief: (§4)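 GST-tagged domains were expressed in E. coli BL21-Gold (DE3) (IPTG induction, 16 h at 18°C) and purified on glutathione beads. The tag was removed with thrombin, and domains were dialysed into 50 mM sodium phosphate pH 7.4 with 1 mM DTT. Probes were FITC-ATG9A4–14 (AP2 μ2) and FITC-SQSTM1335–344 (ATG8 domains). 5 nM labelled peptide was mixed with an equal volume of a protein dilution series at room temperature and read without preincubation. KD came from a quadratic fit, in technical triplicates.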

MAP1LC3B ATG8 [8] = biological target: T2, MAP1LC3B ATG8; test: FP saturation; assay type: binding
Method in brief: as §4

LYN SH2 = LYN SH2 (Homo sapiens, UniProt P07948); test: FP saturation; assay type: binding
LYN SH2, sequence (P07948 127-234): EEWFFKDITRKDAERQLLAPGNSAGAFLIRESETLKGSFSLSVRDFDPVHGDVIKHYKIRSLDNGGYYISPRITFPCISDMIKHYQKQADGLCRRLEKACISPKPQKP
Method in brief: as §3

AP2 μ2 = biological target: T9, AP2 μ2 (Homo sapiens, UniProt Q96CW1); test: FP saturation; assay type: binding
T9 sequence (Q96CW1 160-435): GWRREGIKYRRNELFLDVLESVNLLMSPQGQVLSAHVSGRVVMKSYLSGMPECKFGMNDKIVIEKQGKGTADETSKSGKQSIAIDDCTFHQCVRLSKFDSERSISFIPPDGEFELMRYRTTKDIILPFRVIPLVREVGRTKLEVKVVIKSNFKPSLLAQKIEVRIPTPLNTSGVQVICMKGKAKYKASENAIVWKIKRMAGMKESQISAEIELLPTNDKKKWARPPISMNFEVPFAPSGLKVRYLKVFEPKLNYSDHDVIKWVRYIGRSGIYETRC
Method in brief: as §4

Compound	Ki (MAP1LC3C ATG8)	Ki (GABARAPL2 ATG8 [1])	Ki (MAP1LC3B ATG8 [2])	Ki (MAP1LC3A ATG8 [3])	further results
Cc1cccc(/C=N/Nc2cc(N3CCOCC3)nc(OCCc3ccccn3)n2)c1 [apilimod]					inhibition of viral replication (SARS-CoV-2): potent inhibitor of viral replication
CC[C@H](C)[C@H](NC(=O)[C@H](CC(N)=O)NC(=O)[C@@H](NC(=O)[C@H](Cc1ccccc1)NC(=O)[C@@H](NC(=O)[C@H](COP(=O)(O)O)NC(=O)[C@@H](NC(=O)[C@H](C)NC(=O)[C@H](CCC(=O)O)NC(=O)[C@H](CCCCN)NC(C)=O)[C@@H](C)O)[C@@H](C)O)[C@@H](C)O)C(=O)N[C@H](C(=O)N[C@@H](Cc1ccc(O)cc1)C(=O)N[C@@H](CCCNC(=N)N)C(=O)NCC(N)=O)[C@@H](C)O [pSer^778] (Ac-KEAT[pS]TFTNITYRG-NH2)	16.1 ± 0.5 µM	80 ± 5 µM	> 100 µM	29.4 ± 0.5 µM	
CC[C@H](C)[C@H](NC(=O)[C@H](CC(N)=O)NC(=O)[C@@H](NC(=O)[C@H](Cc1ccccc1)NC(=O)[C@@H](NC(=O)[C@H](CO)NC(=O)[C@@H](NC(=O)[C@H](C)NC(=O)[C@H](CCC(=O)O)NC(=O)[C@H](CCCCN)NC(C)=O)[C@@H](C)O)[C@@H](C)OP(=O)(O)O)[C@@H](C)O)C(=O)N[C@H](C(=O)N[C@@H](Cc1ccc(O)cc1)C(=O)N[C@@H](CCCNC(=N)N)C(=O)NCC(N)=O)[C@@H](C)O [pThr^779] (Ac-KEATS[pT]FTNITYRG-NH2)	82 ± 3 µM	> 100 µM	> 100 µM	> 100 µM	
CC[C@H](C)[C@H](NC(=O)[C@H](CC(N)=O)NC(=O)[C@@H](NC(=O)[C@H](Cc1ccccc1)NC(=O)[C@@H](NC(=O)[C@H](CO)NC(=O)[C@@H](NC(=O)[C@H](C)NC(=O)[C@H](CCC(=O)O)NC(=O)[C@H](CCCCN)NC(C)=O)[C@@H](C)OP(=O)(O)O)[C@@H](C)O)[C@@H](C)O)C(=O)N[C@H](C(=O)N[C@@H](Cc1ccc(O)cc1)C(=O)N[C@@H](CCCNC(=N)N)C(=O)NCC(N)=O)[C@@H](C)O [pThr^777] (Ac-KEA[pT]STFTNITYRG-NH2)	73 ± 4 µM		> 100 µM	> 100 µM	Ki (GABARAP ATG8 [4]): 47 ± 3 µM
CC[C@H](C)[C@H](NC(=O)[C@H](CC(N)=O)NC(=O)[C@@H](NC(=O)[C@H](Cc1ccccc1)NC(=O)[C@@H](NC(=O)[C@H](CO)NC(=O)[C@@H](NC(=O)[C@H](C)NC(=O)[C@H](CCC(=O)O)NC(=O)[C@H](CCCCN)NC(C)=O)[C@@H](C)O)[C@@H](C)O)[C@@H](C)O)C(=O)N[C@H](C(=O)N[C@@H](Cc1ccc(OP(=O)(O)O)cc1)C(=O)N[C@@H](CCCNC(=N)N)C(=O)NCC(N)=O)[C@@H](C)O [pTyr^785] (Ac-KEATSTFTNIT[pY]RG-NH2)	83 ± 4 µM	89 ± 12 µM	81 ± 2 µM	38 ± 2 µM	
C[C@@H](O)[C@H](NC(=O)[C@H](CC(N)=O)NC(=O)[C@H](CCC(N)=O)NC(=O)[C@H](Cc1ccccc1)NC(=O)CNC(=O)[C@@H]1CCCN1C(=O)[C@H](CC(N)=O)NC(=O)[C@H](CC(N)=O)NC(=O)[C@H](CCC(=O)O)NC(=O)CNC(=O)[C@H](CCCCN)NC(=O)[C@H](CO)NC(=S)Nc1ccc2c(c1)C(=O)OC21c2ccc(O)cc2Oc2cc(O)ccc21)C(N)=O [ACE2_787–798] ({FITC}-SKGENNPGFQNT-NH2)					Kd (IRS1 PTB): > 100 µM; Kd (SNX17 FERM): ~100 µM; Kd (DOK1 PTB): > 100 µM; Kd (TLN2 PTB): > 100 µM; Kd (FRS2 PTB): > 100 µM
CC[C@H](C)[C@H](NC(=O)[C@H](CC(=O)O)NC(=O)[C@@H](NC(=O)[C@H](CO)NC(=O)[C@H](C)NC(=O)[C@H](Cc1ccc(O)cc1)NC(=O)[C@@H]1CCCN1C(=O)[C@H](CC(N)=O)NC(=O)[C@H](CCC(=O)O)NC(=O)CNC(=O)[C@H](CO)NC(=O)[C@H](CCCNC(=N)N)NC(=S)Nc1ccc2c(c1)C(=O)OC21c2ccc(O)cc2Oc2cc(O)ccc21)[C@@H](C)CC)C(=O)N[C@@H](CO)C(=O)N[C@@H](CCCCN)C(=O)NCC(=O)N[C@@H](CCC(=O)O)C(N)=O [ACE2_775–790 Unphos.] ({FITC}-RSGENPYASIDISKGE-NH2)					Kd (GABARAP ATG8 [5]): > 100 µM; Kd (MAP1LC3A ATG8 [6]): > 100 µM; Kd (NCK1 SH2): > 100 µM; Kd (FYN SH2): > 100 µM; Kd (GABARAPL2 ATG8 [7]): > 100 µM; Kd (MAP1LC3B ATG8 [8]): > 100 µM; Kd (LYN SH2): > 100 µM; Kd (AP2 μ2): ~60 µM
CC[C@H](C)[C@H](NC(=O)[C@H](CC(N)=O)NC(=O)[C@@H](NC(=O)[C@H](Cc1ccccc1)NC(=O)[C@@H](NC(=O)[C@H](CO)NC(=O)[C@@H](NC(=O)[C@H](C)NC(=O)[C@H](CCC(=O)O)NC(=O)[C@H](CCCCN)NC(C)=O)[C@@H](C)O)[C@@H](C)OP(=O)(O)O)[C@@H](C)O)C(=O)N[C@H](C(=O)N[C@@H](Cc1ccc(OP(=O)(O)O)cc1)C(=O)N[C@@H](CCCNC(=N)N)C(=O)NCC(N)=O)[C@@H](C)O [pThr^779/pTyr^785] (Ac-KEATS[pT]FTNIT[pY]RG-NH2)	8 ± 2 µM		15 ± 1 µM	8.5 ± 0.5 µM	Ki (GABARAP ATG8 [4]): 17.8 ± 0.8 µM
